MrgX1 agonist: agonists of human MrgX1 receptor, primary screen, HEK293 cells, Fluo-4 calcium flux. B-score at 10 µM. AID 588627, 2011. Mas-related G-protein coupled receptor member X1 (Homo sapiens), Q96LB2. Fluo-4 calcium fluorescence, agonist mode; stronger effect = higher value. hit rate 0.44% among 310,000;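 active means calcium response B-score plate-corrected fluorescence ratio at least 3 library SD, with starting fluorescence B-score inside 5 SD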
Target sequence (Q96LB2 whole entry, looked up): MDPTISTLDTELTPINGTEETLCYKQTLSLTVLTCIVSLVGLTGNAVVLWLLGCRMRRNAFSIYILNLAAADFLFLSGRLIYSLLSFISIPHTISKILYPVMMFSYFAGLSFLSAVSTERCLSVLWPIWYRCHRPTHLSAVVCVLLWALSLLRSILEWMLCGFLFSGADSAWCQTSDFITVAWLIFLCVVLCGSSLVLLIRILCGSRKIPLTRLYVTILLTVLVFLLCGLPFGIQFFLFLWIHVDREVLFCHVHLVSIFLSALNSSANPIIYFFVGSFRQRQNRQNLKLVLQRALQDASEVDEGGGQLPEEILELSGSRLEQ
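System: HEK293 cells stably expressing human MrgX1 receptor; Dosing: test compound in the initial addition of three; Schedule: overnight plating, then 30 min 37 °C plus 30 min room-temperature dye loading; Detection: kinetic calcium dye fluorescence, Fluo-4 NW; Controls: per-plate positive and negative controls for Z′ factor.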
MrgX1 antagonist: antagonists of human MrgX1 receptor, primary screen, HEK293 cells, Fluo-4 calcium flux; B-score at 10 µM; BAM8-22 antagonism; stronger effect = lower value; hit rate 1.3% among 310,000; AID 588676, 2011;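 active means calcium-response B-score plate-corrected more than 3 library SD below zero, starting fluorescence within 5 deviations, no agonist response on first addition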;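 further: peak minus trough fluorescence over baseline after final BAM8-22 challenge near maximal dose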
MrgX1 allo act: positive allosteric modulators of MrgX1, primary screen, HEK293 cells, Fluo-4 calcium flux | hit rate 0.63% among 310,000 | B-score at 10 µM | Mas-related G-protein coupled receptor member X1 (Homo sapiens), Q96LB2 | AID 588675, 2011 | FDSS; stronger effect = higher value;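 active means plate-corrected calcium response at least 3 library SD above typical, normal starting fluorescence, not activating the receptor alone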;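 further: compound read alongside a low EC10 to EC30 dose of BAM8-22 agonist; peak minus trough fluorescence over baseline measured at the second addition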
RGS4 pot: RGS4 potentiators or activators, primary screen, cell-based, HEK293 M3R inducible RGS4, calcium flux | AID 463111, 2010 | B-score at 10 µM | carbachol calcium flux Fluo4; stronger effect = lower value | hit rate 0.92% among 310,000;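 active means B-score of the integrated calcium signal more than 4 SD below the library mean, with starting fluorescence not abnormally high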;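 further: negative B-score means reduced calcium response which marks RGS4 activation or potentiation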
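Assay system: Inducible-RGS4 HEK293 cells carrying M3 receptor | Schedule: Compound preincubation 20 min at room temperature before agonist | Signal: Kinetic calcium fluorescence imaging with Fluo4-AM dye, 2 µM | Read-out basis: B score from integrated fluorescence ratio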
RGS4 inh: RGS4 inhibitors, primary screen, cell-based, HEK293 M3R inducible RGS4, calcium flux | Regulator of G-protein signaling 4 (Homo sapiens), P49798 | Fluo-4 calcium flux; stronger effect = higher value; triggered by carbachol at its EC20 | B-score at 10 µM | hit rate 0.45% among 310,000 | AID 463165, 2010;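 active means B-score, a plate-corrected calcium signal, over three deviations above library mean, with baseline fluorescence within five deviations of library mean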;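 further: RGS4 expression induced by doxycycline in cells with stable M3 receptor; B-score is computed from the integrated fluorescence ratio over baseline after carbachol; higher B-score means a larger calcium signal and so more RGS4 inhibition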
Target sequence (P49798 whole entry, looked up): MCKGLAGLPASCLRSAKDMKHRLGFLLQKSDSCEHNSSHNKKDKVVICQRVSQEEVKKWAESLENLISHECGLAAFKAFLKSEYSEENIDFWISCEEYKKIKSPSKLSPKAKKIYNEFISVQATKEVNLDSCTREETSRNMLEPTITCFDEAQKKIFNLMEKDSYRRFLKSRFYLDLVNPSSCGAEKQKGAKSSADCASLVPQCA
MrgX1 PAM conf: MrgX1 positive allosteric modulators, duplicate retest, confirmation, HEK293 cells, Fluo-4 calcium flux; shares compounds with MrgX1 allo act; Fluo-4 calcium fluorescence, FDSS; activation (ratio percentage), % at 10 µM; hit rate 13% among 1,200;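 active means ratio at least 3 SD above the weak peptide control, stable starting fluorescence, no direct agonism earlier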;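 further: compound followed by low BAM8-22 agonist challenge near EC20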
HEK293 Ca flux: nonspecific calcium signal in parental HEK293, confirmation, counter-screen for MrgX1 antagonist project, parental HEK293 cells, Fluo-4 calcium flux; shares compounds with MrgX1 antagonist; Fluo-4 calcium fluorescence, FDSS; fluorescence ratio F(max-min)/F0 at 10 µM; hit rate 2% among 4,000;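 active means duplicate-averaged calcium fluorescence ratio at least three times the standard deviation of buffer wells, a nonspecific response in parental cells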
HEK293 Ca counter: calcium response in parental HEK293 cells, primary screen, counter-screen for MrgX1 allosteric activator project, cell-based, Fluo-4 calcium flux, duplicate. shares compounds with MrgX1 antagonist. Fluo-4 fluorescence ratio; stronger effect = higher value. fluorescence ratio F(max-min)/F0 at 10 µM. hit rate 0.4% among 4,000. AID 624114, 2012;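 active means calcium fluorescence ratio, averaged over duplicates, at least 3 SD of the buffer-well ratio, meaning a nonspecific response in receptor-free cells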;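 further: untransfected parental HEK293 lacking MrgX1 used as counterscreen for MrgX1 allosteric activators; fluorescence change taken during the second addition on a kinetic imager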
HEK293 Ca cntr2: calcium response in parental HEK293 cells, primary screen, counter-screen for MrgX1 agonist project, cell-based, Fluo-4 calcium flux, duplicate, agonist mode; AID 624115, 2012; fluorescence ratio F(max-min)/F0 at 10 µM; shares compounds with MrgX1 antagonist; Fluo-4 calcium fluorescence (FDSS); stronger effect = higher value; hit rate 8.7% among 4,000;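 active means calcium fluorescence ratio at least three times the spread of buffer wells, meaning a non-specific response in parental cells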
The depositor's hits bear a star; i = inactive; / = no result given. Hits are enriched below; roughly 3.5% of the tested compounds scored in any of these assays.

SMILES	MrgX1 agonist	MrgX1 antagonist	MrgX1 allo act	RGS4 pot	RGS4 inh	MrgX1 PAM conf	HEK293 Ca flux	HEK293 Ca counter	HEK293 Ca cntr2
O=C(Nc1cccc(Cl)c1)c1cc(-c2ccco2)on1	i	i	8*	i	i	i	i	i	i
COc1ccc(C(CNC(=O)c2cccc(S(=O)(=O)Nc3ccc(C)cc3)c2)N2CCOCC2)cc1 (stereo not given)	i	i	i	i	i	/	/	/	/
Cc1ccccc1Nc1nc(N)nc(CSc2nc3ccccc3s2)n1	i	i	8.8*	i	i	i	i	i	i
N#Cc1c(-c2ccccc2)cc(-c2ccccc2)nc1SCC(=O)NCC(=O)O	i	i	19*	i	i	i	i	i	i
Nc1ccc(Cl)cc1C(=O)OCC(=O)NC1CCS(=O)(=O)C1 (stereo not given)	i	i	16*	i	i	i	i	i	i
FC(F)Sc1ccc(NC(=S)NC(c2ccccc2)c2ccccc2)cc1	i	i	i	i	i	/	/	/	/
COc1cc(/C=C/C(=O)O)cc(S(=O)(=O)Nc2ccc(F)cc2)c1OC	i	i	i	i	i	/	/	/	/
COCCN(CCOC)C(=O)c1ccc(CSc2nc3ccccc3s2)cc1	i	i	i	i	i	/	/	/	/
COc1ccc(N2C(=NC(=O)C3CCCCC3)SC3CS(=O)(=O)CC32)c(OC)c1 (stereo not given)	i	i	i	i	i	/	/	/	/
CCCOc1ccc(/C=C2/C(=O)ON=C2C)cc1Cl	i	i	i	i	i	/	/	/	/
O=C(CCl)N(c1ccccc1)c1ccccc1	/	/	/	i	i	/	/	/	/
COc1ccc(NC(=O)C2(c3ccccc3)CCCC2)cc1	i	i	i	i	i	/	/	/	/
Fc1ccc(Nc2ncnc3sc4c(c23)CCC4)cc1	i	i	6.9*	i	i	i	i	i	i
O=C(O)c1cccc(Cn2c(Cl)c(/C=N/NC(=O)c3cc4ccccc4cc3O)sc2=O)c1	i	i	i	i	i	/	/	/	/
c1ccc(Nc2ncnc3sc4c(c23)CCC4)cc1	i	i	i	i	i	/	/	/	/
Cc1cc(C)n2c(SCC(=O)Nc3ccc(F)cc3)nnc2n1	i	i	14*	i	i	i	i	i	i
Nc1ccc2c(c1)Oc1ccccc1C=C2	i	i	12*	i	i	i	i	i	46*
CCC(=O)N(CCc1ccccc1)Cc1cc2cc(OC)ccc2[nH]c1=O	i	i	10*	i	i	i	i	i	i
COc1ccc(C=O)cc1Cn1cnc2c(cnn2C)c1=O	i	i	i	i	i	/	/	/	/
COc1ccc(C)cc1NC(=O)C1CCN(S(=O)(=O)c2ccc3c(c2)NC(=O)CO3)CC1	i	i	7.6*	i	i	i	i	i	i
O=C1CCC2=C(CCCC2=O)N1	i	i	10*	i	i	i	i	i	i
